Compound activity deposited in PubChem BioAssay by The Scripps Research Institute Molecular Screening Center.
M5 antag = blocks acetylcholine activation of human M5 receptor | P08912 | CHO-hM5 cells, Fluo-8 calcium fluorescence, ACh EC80 | inhibition, % at 3 µM | 360,000 compounds, 0.59% hits;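 active means inhibition above a per-plate cutoff, the mean of that plate's test compounds plus 3 SD, cut at about 27% in these data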
CHRM5 PAM = CHRM5 positive allosteric modulation | P08912 | CHO-K1 hM5, Fluo-8 calcium, ACh EC20 PAM; 0% = ACh EC20, 100% = ACh EC100 | activation, % at 3 µM | 360,000 compounds, 0.3% hits;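 active means activation above the run cutoff, the mean activation of all test compounds plus 3 SD, cut at about 18% in these data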
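Measured by: Fluo-8 calcium fluorescence; material: human M5 receptor in CHO-K1 cells; schedule: Post-acetylcholine fluorescence recording 140 s; benchmarks: low control EC20 acetylcholine (0%), high control EC100 acetylcholine (100%); read-out: Max/basal fluorescence ratio as % of EC20–EC100 ACh window; compound: single dose, 3 µM nominal final test concentration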
M4 antag = blocks acetylcholine activation of human M4 receptor; 360,000 compounds, 0.73% hits; CHO-hM4 cells, ACh EC80, Fluo-8 calcium fluorescence; inhibition, % at 3 µM;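 active means inhibition above its plate's cutoff, the mean inhibition of sample wells plus 3 SD, cut at about 27% in these data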
Target sequence (P08173 whole entry, looked up): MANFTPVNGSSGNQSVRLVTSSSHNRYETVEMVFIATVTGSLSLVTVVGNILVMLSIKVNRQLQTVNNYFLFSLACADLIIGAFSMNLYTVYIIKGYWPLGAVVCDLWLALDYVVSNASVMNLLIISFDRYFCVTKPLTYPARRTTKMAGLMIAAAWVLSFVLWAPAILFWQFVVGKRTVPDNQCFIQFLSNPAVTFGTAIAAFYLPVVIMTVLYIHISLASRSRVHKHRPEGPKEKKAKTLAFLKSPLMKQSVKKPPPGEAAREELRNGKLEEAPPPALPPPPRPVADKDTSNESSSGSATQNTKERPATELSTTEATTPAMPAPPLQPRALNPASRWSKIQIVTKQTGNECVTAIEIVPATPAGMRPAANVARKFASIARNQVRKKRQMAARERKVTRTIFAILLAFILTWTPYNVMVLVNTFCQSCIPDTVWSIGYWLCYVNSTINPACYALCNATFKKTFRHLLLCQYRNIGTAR
M4 PAM = potentiates acetylcholine response at human M4 receptor; P08173; CHO-K1 hM4/Gqi5, Fluo-8 calcium fluorescence, ACh EC20; 0% = ACh EC20, 100% = maximal ACh; activation, % at 3 µM; 360,000 compounds, 0.4% hits;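 active means activation above its plate's cutoff, the mean activation of sample wells plus 3 SD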
CHRM5 agonist = CHRM5 agonism in calcium assay; P08912; activation, % at 3 µM; CHO-K1 hM5 cells, Fluo-8 calcium fluorescence; 0% DMSO wells, 100% maximal acetylcholine response; 360,000 compounds, 0.19% hits; AID 624037;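 active means activation above the run's mean over test compounds plus 3 SD, cut at about 23% in these data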;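 further: signal is peak over basal fluorescence ratio across the kinetic read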
M4 ag = agonists of human muscarinic M4 receptor (CHRM4); P08173; CHO-K1 hM4/Gqi5, Fluo-8 calcium fluorescence; vehicle 0%, full acetylcholine response 100%; activation, % at 3 µM; 360,000 compounds, 0.14% hits;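 active means activation above the run mean over all test wells plus 3 SD, cut at about 32% in these data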;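 further: peak over basal fluorescence ratio per well then scaled between controls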
Large screens that a line does not name were inactive. Most compounds without a hit are left out; they make up all but 1.8% or so of the library.

CC(C)(C)NC(=O)CN1C(=O)c2cccc3cccc1c23	none
N=c1c2c3c(sc2nc2n1CCCCC2)CCCCC3	M4 antag 29
Cc1cccc(C)c1OCC(=O)N(Cc1ccco1)C1CCS(=O)(=O)C1 (centres undefined)	M4 ag 32
CS(=O)(=O)c1ccc2nc(NC(=O)c3ccc(Cn4cc(Br)cn4)o3)sc2c1	M5 antag 28
O=C(Nc1nc2ccsc2c(=O)s1)c1ccc(F)cc1Cl	CHRM5 PAM 21.4
Cc1cccc(OCCN2C(=O)C(=O)c3cc(C)ccc32)c1	none
CCOC(=O)[C@H]1[C@H]2COc3ccc(Br)cc3[C@@H]2N2C(=O)CN(CC3CCCO3)C(=O)[C@@]12C (some centres undefined)	none
COCCNC(=O)C1(C)CCCN(Cc2cc(-c3ccccc3)n(C)n2)C1 (centres undefined)	none
O=C(NCc1ccccn1)C(=O)Nc1cccc2ccccc12	none
Cc1nonc1C1CCCN1C(=O)c1cc(COc2ccc(F)cc2F)on1 (centres undefined)	none
COc1ccccc1C(CNC(=O)c1cccc(S(=O)(=O)N2c3ccccc3CC2C)c1)N(C)C (centres undefined)	M5 antag 78
CCCCOc1ccc(C(=O)NNC(=O)C2C3CCC(C3)C2C(=O)O)cc1 (centres undefined)	none
Cc1ccc(NC(=O)c2nc(S(=O)(=O)Cc3ccccc3)ncc2Cl)cc1	M4 antag 46
O=C(O)CN1C(=O)CSc2ccccc21	none
C=C(C)c1sc(-c2ccc(Cl)cc2)nc1C	none
S=c1nc[nH]c2c1ncn2C1CCCO1 (centres undefined)	CHRM5 PAM 19
CS(=O)(=O)N(CC(=O)N1CCc2ccccc2C1)c1ccccc1Br	M4 PAM 16
O=c1[nH]c(C2CCN(S(=O)(=O)c3ccccc3F)CC2)nc2c1nnn2Cc1ccc2c(c1)OCCO2	none
O=C(NC(=S)NN1CCCCC1c1cccnc1)c1ccc(Cl)cc1Cl (centres undefined)	CHRM5 PAM 22
CCN(CCO)C(=O)C(c1ccccc1)c1ccccc1	none
Cc1cc(=O)oc2c(C)c(OC(C)C(=O)Nc3ccc(N4CCC(C)CC4)cc3)ccc12 (centres undefined)	CHRM5 PAM 21
O=C(NCc1ccccc1)C(CCc1ccccc1)n1c(=O)c(-c2ccccc2)nc2ccccc21 (centres undefined)	CHRM5 PAM 20
COc1ccccc1C(=O)N(CCC1CCCN1C)c1nc2ccccc2s1 (centres undefined)	M5 antag 27.4
CCOC(=O)C1CCCN(C(=O)CCCn2c(=O)c3cccn3c3cccnc32)C1 (centres undefined)	none
C=CCC1(CC=C)CCCN1C(=O)c1cc(COc2ccc(F)c(F)c2)on1	none
O=C(CC(c1ccccc1)c1cc(Cl)ccc1O)N1CCCC1 (centres undefined)	none
COc1ccc(N=Nc2ccc(O)c3ncccc23)cc1	none
Cc1cccc(OCc2nc(C#N)c(N3CCCC3)o2)c1	CHRM5 PAM 21
O=C(CN(Cc1ccco1)C(=O)c1ccc(F)cc1F)Nc1ccccc1C(F)(F)F	M4 PAM 23.4
O=C1Nc2ccccc2O/C1=C\c1ccccc1Br	none
CCCCNC(=O)NS(=O)(=O)c1ccc(C)cc1	none
Cn1c(=O)n(-c2cccc(Cl)c2)c(=O)n1C	M4 antag 39.9
CC(C)c1ccc(NC(=O)COC(=O)[C@@H]2CCCN2C(=O)c2cccs2)cc1	none
COC(=O)c1ccc(NC(=O)CCN2C(=O)CSC2=O)cc1	none
CC(=O)OC(C[N+]1(C)CCCCCC1)c1ccccc1 (centres undefined)	M5 antag 28, M4 antag 37
O=S(=O)(Nc1ccc(-c2csc(-c3ccccc3)n2)cc1)c1ccc(F)cc1	M4 PAM 31.3
COc1ccc(CNC(=O)CCN2C(=O)[C@@H]3Cc4ccccc4CN3C2=O)cc1	none
CCN(CC)CCCNC(=O)C1c2ccccc2Oc2ccccc21	M5 antag 28
COc1ccccc1NC1=CC(=O)CC(c2ccccc2)C1 (centres undefined)	none
O=C(NCCN1CCOCC1)c1ccc2c(c1)N(Cc1ccccc1)C(=O)CS2	M4 antag 37.2
Cc1csc(NC(=O)c2cc(-c3ccccc3)nc3ccccc23)n1	M5 antag 27.7
CN(NS(=O)(=O)c1ccc(Br)cc1)c1nc(C(F)(F)F)nc2ccccc12	M5 antag 29
O=C(Nc1cccc(C(=O)O)c1)/C(=C/c1ccc2c(c1)OCO2)NC(=O)c1cccc(Br)c1	M5 antag 28
Cc1nc2sccn2c(=O)c1S(=O)(=O)NCC1CCN(Cc2ccccc2Cl)CC1	M4 antag 34
CCCCCC(=O)Nc1ccc(C(=O)COC(=O)c2ccccn2)cc1	none
COc1ccc(NC(=O)CSc2ncnc3c2cnn3Cc2ccccc2)cc1	none
COC(=O)c1cccc(NC(=S)NCc2ccc(Cl)cc2)c1	none
Cc1cc(C)cc(C(=O)OCC(=O)N2CCCCCC2)c1	none
Cc1ccc(C(=O)NC(C)c2ccc(F)cc2)cc1 (centres undefined)	none
CSCCC(NC(=O)c1cc(S(=O)(=O)N2CCOCC2)ccc1C)c1nc2ccccc2[nH]1 (centres undefined)	none
COc1cc(CNCCO)ccc1OCCc1ccccc1	M4 antag 28.7, M4 PAM 20.5
O=C(Nc1ccccc1Cl)c1cc(S(=O)(=O)N2CCOCC2)cs1	none
O=C(CCCCCn1c(=O)[nH]c2ccsc2c1=O)N1CCCCC1	none
CC(=O)N1CCN(C(=O)c2cccc(S(=O)(=O)N3c4ccccc4CC3C)c2)CC1 (centres undefined)	M4 PAM 16
S=c1[nH]nc(CN2CCCCC2)n1-c1ccc(Cl)cc1	none
COc1ccc(-c2c(-c3ccc(O)cc3O)n[nH]c2C(F)(F)F)cc1	none
COc1ccccc1N1CCN(C(=O)c2cn(Cc3ccccc3)nc2-c2cccnc2)CC1	CHRM5 agonist 29
